Activity calls are given as the source filed them.
Experiments:
[1] = target: T1, Cystic fibrosis transmembrane conductance regulator (Homo sapiens, UniProt P13569); test: Potentiation of CFTR in primary human bronchial epithelial cells assessed as stimulation of CFTR-mediated chloride current at 100 uM in presence of CPT-cAMP by short-circuit current method; details: dose 1.0 µM, in the assay text read “at 1 uM” for “at 100 uM”
Method in brief: (§1)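 Non-CF primary HBE cells on porous inserts, differentiated at air–liquid interface 2–3 weeks; Ussing chamber short-circuit current. Amiloride added to block ENaC; cells stimulated with submaximal CPT-cAMP, then increasing potentiator concentrations or potentiator then CPT-cAMP 5 μM and 100 μM; total CFTR current defined by CFTR inhibitor-172; n = 9 (three experiments × three replicates).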
Target sequence in this assay (P13569 whole entry, looked up): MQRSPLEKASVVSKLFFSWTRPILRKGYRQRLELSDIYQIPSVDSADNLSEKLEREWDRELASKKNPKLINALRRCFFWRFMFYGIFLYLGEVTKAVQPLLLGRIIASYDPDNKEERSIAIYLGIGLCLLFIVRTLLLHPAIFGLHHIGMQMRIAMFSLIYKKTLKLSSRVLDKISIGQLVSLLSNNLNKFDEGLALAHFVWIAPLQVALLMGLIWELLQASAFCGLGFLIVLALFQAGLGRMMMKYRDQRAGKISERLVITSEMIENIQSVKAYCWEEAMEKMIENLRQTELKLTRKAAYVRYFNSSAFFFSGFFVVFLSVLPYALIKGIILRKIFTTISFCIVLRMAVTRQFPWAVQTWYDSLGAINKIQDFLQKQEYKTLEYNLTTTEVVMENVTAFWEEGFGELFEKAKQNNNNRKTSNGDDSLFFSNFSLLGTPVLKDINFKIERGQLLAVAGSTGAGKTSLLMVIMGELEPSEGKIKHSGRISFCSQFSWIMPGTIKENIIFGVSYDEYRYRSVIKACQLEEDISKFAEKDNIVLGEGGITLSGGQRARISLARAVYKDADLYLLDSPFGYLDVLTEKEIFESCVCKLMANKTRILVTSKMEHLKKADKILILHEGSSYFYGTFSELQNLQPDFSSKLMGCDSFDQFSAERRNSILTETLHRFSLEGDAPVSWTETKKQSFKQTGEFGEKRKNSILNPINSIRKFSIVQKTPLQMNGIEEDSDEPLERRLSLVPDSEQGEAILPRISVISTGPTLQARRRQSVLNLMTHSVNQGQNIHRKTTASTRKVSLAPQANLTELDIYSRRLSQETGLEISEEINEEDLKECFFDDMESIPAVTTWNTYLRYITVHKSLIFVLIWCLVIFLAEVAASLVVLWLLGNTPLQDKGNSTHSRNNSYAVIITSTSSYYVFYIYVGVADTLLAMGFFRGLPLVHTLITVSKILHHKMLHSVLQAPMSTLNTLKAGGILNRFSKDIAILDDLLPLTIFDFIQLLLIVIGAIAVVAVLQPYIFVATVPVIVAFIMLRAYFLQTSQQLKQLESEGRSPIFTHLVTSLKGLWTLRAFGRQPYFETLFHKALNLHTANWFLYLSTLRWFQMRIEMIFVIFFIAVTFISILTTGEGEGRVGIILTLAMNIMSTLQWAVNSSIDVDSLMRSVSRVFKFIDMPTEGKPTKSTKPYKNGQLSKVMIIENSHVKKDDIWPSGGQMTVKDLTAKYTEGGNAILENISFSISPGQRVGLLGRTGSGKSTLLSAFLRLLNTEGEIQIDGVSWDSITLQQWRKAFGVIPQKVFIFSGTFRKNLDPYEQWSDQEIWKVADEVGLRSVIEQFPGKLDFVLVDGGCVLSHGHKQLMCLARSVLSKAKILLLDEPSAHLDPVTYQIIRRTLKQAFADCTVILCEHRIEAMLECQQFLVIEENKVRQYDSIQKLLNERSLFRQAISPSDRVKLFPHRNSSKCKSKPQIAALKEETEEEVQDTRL

[2] = system: Cystic fibrosis transmembrane conductance regulator (Homo sapiens), P13569 [G551D]; test: Potentiation of human CFTR G551D mutant expressed in rat FRT cells coexpressing HS-YFP assessed as increase in iodide influx at 20 uM pre-incubated for 15 to 30 mins in presence of forskolin by fluorescent method relative to forskolin alone; assay type: cell-based; details: time min 15-30
Sequence of Cystic fibrosis transmembrane conductance regulator (Homo sapiens), P13569 [G551D] (P13569 whole entry G551D): as the sequence (P13569 whole entry, looked up) above, with G551D counted along it
Method in brief: (§2)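 HS-YFP iodide influx assay in FRT cells (F508del cells rescued 24 h at 32 °C; G551D cells not); 25 min with forskolin plus compound at fixed concentrations, then I⁻ injection (final 100 mM); quenching rate from linear fit of final 10 s of a 14 s reading; three concentrations tested on G551D cells; n = 9.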

[3] = system: Cystic fibrosis transmembrane conductance regulator (Homo sapiens), P13569 [F508del]; test: Effect on processing/trafficking of CFTR F508 deletion mutant in primary HBE cells from F508del/F508del CF patient at 0.5 uM incubated for 24 hrs in presence of CFTR corrector ARN23765 by TEER/PD assay; assay type: cell-based
Sequence of Cystic fibrosis transmembrane conductance regulator (Homo sapiens), P13569 [F508del] (P13569 as listed by the source): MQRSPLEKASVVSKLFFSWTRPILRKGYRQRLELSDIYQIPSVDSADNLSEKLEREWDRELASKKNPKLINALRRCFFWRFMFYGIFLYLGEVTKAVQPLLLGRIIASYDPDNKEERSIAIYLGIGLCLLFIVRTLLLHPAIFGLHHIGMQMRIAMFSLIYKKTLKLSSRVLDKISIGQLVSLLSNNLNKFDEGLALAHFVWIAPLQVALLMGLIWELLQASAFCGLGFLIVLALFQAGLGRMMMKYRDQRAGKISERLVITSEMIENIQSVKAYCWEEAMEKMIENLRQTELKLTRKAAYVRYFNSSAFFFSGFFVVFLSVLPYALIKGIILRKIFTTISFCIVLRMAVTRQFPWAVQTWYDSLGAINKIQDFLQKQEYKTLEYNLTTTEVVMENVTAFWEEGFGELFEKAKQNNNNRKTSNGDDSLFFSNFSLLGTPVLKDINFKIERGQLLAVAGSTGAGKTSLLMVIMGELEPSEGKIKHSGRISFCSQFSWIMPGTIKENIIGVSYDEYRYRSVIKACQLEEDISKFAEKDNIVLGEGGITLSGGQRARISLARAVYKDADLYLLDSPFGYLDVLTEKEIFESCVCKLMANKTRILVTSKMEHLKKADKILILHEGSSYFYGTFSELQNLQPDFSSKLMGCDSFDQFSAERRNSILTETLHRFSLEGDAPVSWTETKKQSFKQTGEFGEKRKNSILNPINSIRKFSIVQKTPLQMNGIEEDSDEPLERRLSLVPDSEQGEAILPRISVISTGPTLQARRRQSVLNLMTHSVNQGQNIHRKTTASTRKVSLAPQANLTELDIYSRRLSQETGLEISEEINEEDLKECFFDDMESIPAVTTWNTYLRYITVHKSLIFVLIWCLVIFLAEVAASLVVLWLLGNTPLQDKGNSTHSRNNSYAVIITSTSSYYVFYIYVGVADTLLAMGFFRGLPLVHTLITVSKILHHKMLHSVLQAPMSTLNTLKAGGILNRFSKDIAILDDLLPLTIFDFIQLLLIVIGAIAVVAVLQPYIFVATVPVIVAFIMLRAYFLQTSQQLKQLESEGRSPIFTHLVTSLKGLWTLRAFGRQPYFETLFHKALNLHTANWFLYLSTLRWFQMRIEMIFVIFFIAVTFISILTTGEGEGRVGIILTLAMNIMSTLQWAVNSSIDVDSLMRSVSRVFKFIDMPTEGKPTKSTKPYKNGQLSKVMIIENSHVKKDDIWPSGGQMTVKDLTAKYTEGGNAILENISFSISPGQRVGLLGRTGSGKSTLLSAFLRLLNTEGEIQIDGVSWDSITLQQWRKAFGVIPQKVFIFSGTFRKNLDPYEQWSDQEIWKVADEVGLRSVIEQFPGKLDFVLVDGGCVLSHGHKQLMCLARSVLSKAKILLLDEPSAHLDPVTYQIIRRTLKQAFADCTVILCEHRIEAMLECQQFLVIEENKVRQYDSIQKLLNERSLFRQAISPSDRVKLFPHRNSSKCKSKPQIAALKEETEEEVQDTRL
Method in brief: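 Differentiated F508del/F508del primary bronchial epithelia grown at air–liquid interface 2–3 weeks; treated 24 h at 37 °C, 5% CO2 in culture medium with vehicle, corrector ARN23765 (10 nM) alone, or ARN23765 plus test compound (0.5 μM); TEER and PD measured, equivalent short-circuit current calculated; n = 9 (three experiments × three biological replicates).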

[4] = system: Cystic fibrosis transmembrane conductance regulator (Homo sapiens), P13569 [G551D]; test: Potentiation of human CFTR G551D mutant expressed in rat FRT cells coexpressing HS-YFP assessed as increase in iodide influx at 1.56 to 50 uM pre-incubated for 15 to 30 mins in presence of forskolin by fluorescent method relative to forskolin alone; assay type: cell-based; details: filed as activator, dose microM 1.56-50, time min 15-30
Method in brief: (§3)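 Cells plated 50,000/well, assayed next day; F508del FRT cells first held 24 h at 32 °C to rescue trafficking. Washed in PBS, incubated 25 min with forskolin (20 μM) plus compound, then I⁻ solution injected (final 100 mM). YFP fluorescence (ex 500, em 535 nm) read for 14 s; initial slope from linear fit of final 10 s; dose–response, n = 9.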

[5] = system: Cystic fibrosis transmembrane conductance regulator (Homo sapiens), P13569 [F508del]; test: Potentiation of human CFTR F508 deletion mutant expressed in CFBE41o cells coexpressing HS-YFP assessed as increase in CFTR-dependent iodide influx at 0.256 to 10 uM pre-incubated for 15 to 30 mins in presence of forskolin by fluorescent method relative to forskolin alone; details: filed as activator, dose microM 0.256-10, time min 15-30
[6] = system: Cystic fibrosis transmembrane conductance regulator (Homo sapiens), P13569 [F508del]; test: Potentiation of human CFTR F508 deletion mutant expressed in rat FRT cells coexpressing HS-YFP assessed as increase in iodide influx at […] to 10 uM pre-incubated for 15 to 30 mins in presence of forskolin by fluorescent method relative to forskolin alone; assay type: cell-based; details: filed as activator, dose microM 0.256-10, time min 15-30; method in brief: as §3
[7] = system: Cystic fibrosis transmembrane conductance regulator (Homo sapiens), P13569 [F508del]; test: Potentiation of human CFTR F508 deletion mutant expressed in rat FRT cells coexpressing HS-YFP assessed as increase in iodide influx at 5 uM pre-incubated for 15 to 30 mins in presence of forskolin by fluorescent method relative to forskolin alone; assay type: cell-based; details: filed as activator, time min 15-30; method in brief: as §3
[8] = system: Cystic fibrosis transmembrane conductance regulator (Homo sapiens), P13569 [F508del]; test: Potentiation of human CFTR F508 deletion mutant expressed in rat FRT cells coexpressing HS-YFP assessed as increase in iodide influx at 1 uM pre-incubated for 15 to 30 mins in presence of forskolin by fluorescent method relative to forskolin alone; assay type: cell-based; details: filed as activator, time min 15-30; method in brief: as §2
[9] = system: Cystic fibrosis transmembrane conductance regulator (Homo sapiens), P13569 [G551D]; test: Potentiation of human CFTR G551D mutant expressed in rat FRT cells coexpressing HS-YFP assessed as increase in iodide influx at 5 uM pre-incubated for 15 to 30 mins in presence of forskolin by fluorescent method relative to forskolin alone; assay type: cell-based; details: filed as activator, time min 15-30; method in brief: as §2
[10] = target: T1, Cystic fibrosis transmembrane conductance regulator; test: Potentiation of CFTR in primary human bronchial epithelial cells assessed as stimulation of CFTR-mediated chloride current at 0.5 to 5 uM in presence of CPT-cAMP and CFTR inhibitor-172 by short-circuit current method; details: dose microM 0.5-5; method in brief: as §1
Target sequence in this assay (P13569 whole entry, looked up): as the sequence (P13569 whole entry, looked up) above

[11] = target: T1, Cystic fibrosis transmembrane conductance regulator; test: Potentiation of CFTR in primary human bronchial epithelial cells assessed as stimulation of CFTR-mediated chloride current at 30 to […] uM in presence of CPT-cAMP by short-circuit current method; details: filed as activator, dose microM 30-50; method in brief: as §1
Target sequence in this assay (P13569 whole entry, looked up): as above

[12] = target: T1, Cystic fibrosis transmembrane conductance regulator; test: Potentiation of human CFTR F508 deletion mutant expressed in rat FRT cells coexpressing HS-YFP assessed as increase in iodide influx pre-incubated for 15 to 30 mins in presence of forskolin by fluorescent method; assay type: cell-based
Target sequence in this assay (P13569 as listed by the source): as the sequence (P13569 as listed by the source) above

[13] = system: Cystic fibrosis transmembrane conductance regulator (Homo sapiens), P13569 [F508del]; test: Potentiation of human CFTR F508 deletion mutant expressed in rat FRT cells coexpressing HS-YFP assessed as increase in iodide influx pre-incubated for 15 to 30 mins in presence of forskolin by fluorescent method relative to forskolin alone; assay type: cell-based; details: time min 15-30
Method in brief: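 Primary HTS: F508del-CFTR/HS-YFP FRT cells, rescued 24 h at 32 °C, were treated acutely (15–30 min) with single compound at 5 μM plus forskolin 10 μM, screened in duplicate. The HS-YFP quenching rate from iodide influx was expressed relative to forskolin-alone wells. Forskolin plus VX-770 1 μM served as positive control. The average of two rounds was scored, with hit threshold >185%.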

In the case of `Cc1ccc(F)c2[nH]c3c(c12)CN(C(=O)c1cc(C(F)(F)F)[nH]n1)[C@H](C)C3`, the fold change (FC) [1] is reported as greater than 2, the Activity ([2]; filed as activator) is reported as “Active” and the Activity [3] is reported as “inactive”.

`CN(C)c1ccc2cc(C(=O)N3CCc4[nH]c5ccccc5c4C3)[nH]c2c1` was tested, and the Activity [4] was “Active”, the Activity [5] was “Dose-dependent effect” and the Activity [6] was “Active”. For the same compound, the Activity [7] was “Active”.

In the case of `Cc1ccc(F)c2[nH]c3c(c12)CN(C(=O)c1cc(C(F)(F)F)[nH]n1)CC3`, the Activity ([2]; filed as activator) is reported as “Active”.

With `CC(C)(C)c1cc(C(C)(C)C)c(NC(=O)c2c[nH]c3ccccc3c2=O)cc1O` the Activity [8] was “Active”, the Activity ([2]; filed as activator) was “Active” and the Activity [9] was “Active”.

`COc1ccc2[nH]c3c(c2c1)CN(C(=O)c1cc(C(F)(F)F)[nH]n1)CC3` was tested, and the Activity [10] was “inactive”, the Activity [4] was “Active” and the Activity [2] was “inactive”. For the same compound, the Activity [5] was “Dose-dependent effect”, the Activity [11] was “Active” and the Activity [6] was “Active”. For the same compound, the Activity [7] was “Active”.

`COc1cc(F)c2[nH]c3c(c2c1)CN(C(=O)c1cc(C(F)(F)F)[nH]n1)CC3` was tested, and the Activity ([2]; filed as activator) was “Active”.

With `O=C(c1cnn(-c2ccccc2)c1)N1CCc2[nH]c3ccccc3c2C1` the Activity [4] was “Active”, the Activity [5] was “Dose-dependent effect” and the Activity [6] was “Active”. The Activity [7] was “Active”.

In the case of `O=C(c1cc(C(F)(F)F)[nH]n1)N1CCc2[nH]c3c(F)cccc3c2C1`, the Activity ([2]; filed as activator) is reported as “Active”.

`Cc1ccc(F)c2[nH]c3c(c12)[C@H]1CC[C@@H](C3)N1C(=O)c1cc(C(F)(F)F)[nH]n1` was tested, and the EC50 [12] was “Not Active” and the Emax [13] was “inactive”.
